pIC50: −log10 of the molar value. “And” between values parts separate entries of the source, which are not always exact repeats. Identical values can stand only once.
What was measured:
Format in all cases: functional, cell-based, Homo sapiens
41M [1] = test: In vitro antitumor activity against 41M cell line.
How it was run: (§1)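 Human ovarian carcinoma monolayers were grown in DMEM with 10% FCS, insulin and hydrocortisone under 10% CO2. Cells were seeded at 5 × 10^3–1 × 10^4 per well and left to attach overnight. Drugs were freshly dissolved in 0.9% saline (1 mM or 500 μM stocks) and added to quadruplicate wells for 96 h. Cell mass was read by SRB staining. IC50 values are means of at least two experiments.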

41M [2] = test: In vitro antitumor activity against 41McisR cell line.; how it was run: as §1
A2780 [3] = test: In vitro antitumor activity against A2780cisR cell line.; how it was run: as §1
A2780 [4] = test: In vitro antitumor activity against A2780 cell line.; how it was run: as §1
CH1 [5] = test: In vitro antitumor activity against CH1cisR cell line.; how it was run: as §1
CH1 [6] = test: In vitro antitumor activity against CH1 cell line.; how it was run: as §1
SK-OV-3 = test: In vitro antitumor activity against SK-OV-3 cell line.; how it was run: as §1

Substance | pIC50 (41M [1]) | pIC50 (41M [2]) | pIC50 (A2780 [3]) | pIC50 (A2780 [4]) | pIC50 (CH1 [5]) | pIC50 (CH1 [6]) | pIC50 (SK-OV-3)
Trans-Amminedichloro(cycloheptylamine)platinium (II) | 5.62 | 5.77 | 5.34 | 5.89 | 5.33 | 5.37 | 5.00
trans-(1-Aminoadamantane)Amminedichloro-platinium (II) | 6.31 | 5.92 | 5.85 | 6.40 | 6.37 | 6.68 | 5.82
trans-Amminetetrachloro(quinuclidine)-platinium (IV) | 4.78 | 4.80 | 4.80 | 4.85 | 4.81 | 4.81 | 4.54
trans-a,f-Dichloro-b,d-bis(cyclohexylamine)-c,e-dihydroxo-platinium (IV) | 6.10 | 5.92 | 5.49 | 6.10 | 6.22 | 6.26 | 5.60
trans-a-Ammine-b,d-dichloro-c,e-dihydrooxy-f-(ethylamine)-platinium (IV) | 5.03 | 4.88 | 4.58 | 5.35 | 4.85 | 4.99 | 4.35
trans-a-Ammine-b,d-dichloro-c,e-dihydroxo-f-(quinuclidine)-platinium (IV) | 4.84 | 5.02 | 4.80 | 5.49 | 4.84 | 4.99 | 4.57
trans-a-ammine-b,d-dichloro-f-(cyclohexylamine)-c,e-bis-(ethylcarbamato)platinium (IV) | 5.21 | 5.37 | 4.97 | 5.49 | 5.25 | 5.34 | 4.72

Further lines, results first:

pIC50 (41M [1]) | pIC50 (41M [2]) | pIC50 (A2780 [3]) | pIC50 (A2780 [4]) | pIC50 (CH1 [5]) | pIC50 (CH1 [6]) | pIC50 (SK-OV-3) | Substance
5.35 | 5.39 | 5.32 | 5.64 | 5.36 | 5.40 | 5.15 | Trans-Amminedichloro hexylamine platinium (II)
< 4.30 | < 4.30 | < 4.30 | < 4.30 | < 4.30 | < 4.30 | < 4.30 | Trans-Amminedichloro(diethylamine)platinium (II)
5.40 | 5.49 | 5.27 | 5.72 | 5.30 | 5.40 | 4.94 | trans-Amminedibromo (cyclohexylamine)-platinium (II)
< 4.30 | < 4.30 | < 4.30 | 4.59 | < 4.30 | < 4.30 | < 4.30 | trans-Amminedichloro(quinuclidine)platinium (II)
5.51 | 5.39 | 5.28 | 5.82 | 5.33 | 5.41 | 5.03 | trans-Amminetetrachloro(cyclohexylamine)-platinium (IV)
5.74 | 6.12 | 4.94 | 5.72 | 5.35 | 5.48 | 4.92 | trans-a-Ammine-b,d-dichloro-c,e-dihydroxy-f-(diethylamine)-platinium (IV)
5.89 and 5.46 | 5.85 and 5.49 | 5.52 and 5.72 | 6.38 and 6.10 | 5.68 and 5.70 | 5.96 and 6.24 | 5.22 and 4.78 | trans-a-ammine-b,d-dichloro-f-(cyclohexylamine)-c,e-dihydroxoplatinium (IV)

From ChEMBL document CHEMBL1128497, “Synthesis and in vitro and in vivo antitumor activity of a series of trans platinum antitumor complexes” (J Med Chem, 1995)
